# Assay outcomes from PubChem.
# NALP1 yeast inh – NALP1 inflammasome inhibitors in reconstituted yeast, colorimetric, S. cerevisiae, triplicate retest; inhibition, % at 10 µM; 280,000 tested, 0.61% active; S. cerevisiae NALP1/ASC/caspase-1 growth, X-gal OD620, 72 h; in the data active means inhibition mostly above about 24%, no sharp cut-off; inactive means mostly below about 32%
# ALR H2O2 inh – inhibitors of human ALR sulfhydryl oxidase, primary screen, biochemical, H2O2 detection, HRP-luminol luminescence, single point; FAD-linked sulfhydryl oxidase ALR (Homo sapiens), P55789; purified ALR, DTT oxidation; inhibition, % (no concentration beside the values); 290,000 tested, 3.8% active;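 active means mean replicate inhibition above about 79%, with every replicate also reaching it, limit read from the data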
# Target sequence (P55789 whole entry, looked up): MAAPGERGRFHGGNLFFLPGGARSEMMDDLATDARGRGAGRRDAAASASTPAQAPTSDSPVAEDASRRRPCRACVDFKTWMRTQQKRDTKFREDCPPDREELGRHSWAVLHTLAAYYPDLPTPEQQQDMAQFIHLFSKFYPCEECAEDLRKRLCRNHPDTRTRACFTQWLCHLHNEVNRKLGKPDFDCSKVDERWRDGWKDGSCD
# NALP3 yeast inh – NALP3 inflammasome inhibitors in reconstituted yeast, primary screen, luminescence, uHTS. Yeast reconstituted NLRP3/ASC/caspase-1, beta-gal luminescence, 24 h. inhibition, % at 10 µM. 330,000 tested, 0.39% active;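 active means inhibition of 50% or more; inactive means inhibition below 50%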;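 further: plate controls were induced DMSO wells for no effect and uninduced yeast grown without galactose for full effect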
# Calb FLC – C. albicans growth inhibition with fluconazole, primary screen, CaCi-2 strain, Alamar Blue fluorescence; C. albicans CaCi-2 + fluconazole, 48 h; AID 1979, 2009; 300,000 tested, 0.57% active; growth inhibition, % (no concentration beside the values);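 active means growth inhibition above about 58% in most replicates, limit read from the data, passing the limit was not always enough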;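 further: all wells also contain fluconazole at 8 µg/ml as a sub-toxic cotreatment; 0% = median of DMSO wells and 100% = median of geldanamycin control wells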
# UCH37 inh – inhibitors of human UCH37 deubiquitinase, primary screen, biochemical, Ub-AMC cleavage, fluorescence; Ubiquitin carboxyl-terminal hydrolase isozyme L5 (Homo sapiens), Q9Y5K5; purified proteasome/UCH37; inhibition, % (no concentration beside the values); 330,000 tested, 0.33% active; AID 588478, 2011;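 active means mean inhibition over replicate wells above about 20%, limit read from the data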;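 further: 0% = compound-free wells with enzyme and 100% = wells lacking proteasome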
# Target sequence (Q9Y5K5 whole entry, looked up): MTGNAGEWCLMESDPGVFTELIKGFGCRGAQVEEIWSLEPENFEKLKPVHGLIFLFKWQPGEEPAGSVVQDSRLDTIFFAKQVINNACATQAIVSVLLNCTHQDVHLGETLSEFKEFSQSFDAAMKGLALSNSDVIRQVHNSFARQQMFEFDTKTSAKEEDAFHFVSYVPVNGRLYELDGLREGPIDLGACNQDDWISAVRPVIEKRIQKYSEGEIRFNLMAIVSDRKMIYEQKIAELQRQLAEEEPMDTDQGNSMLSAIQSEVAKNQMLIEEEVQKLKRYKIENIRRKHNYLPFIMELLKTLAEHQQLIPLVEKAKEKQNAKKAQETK
#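 Material: human UCH37 enzyme supplied as purified proteasome complex / Amount: 0.15 nM proteasome as dispensed / Buffer or medium: pH 7.4 Tris-HCl (50 mM) with ovalbumin, ATP-MgCl2, DTT / Times: preincubation 30 min, reaction 25 min, room temperature / Technique: AMC fluorescence from Ub-AMC cleavage, excitation 355 nm, emission 460 nm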
# ATG4B inh – ATG4B protease inhibitors, primary screen, biochemical, fluorescence, uHTS; Cysteine protease ATG4B (Homo sapiens), Q9Y4P1; ATG4B cleavage of LC3-PLA2, NBD-HPC fluorescence, 1 h; inhibition, % at 8.33 µM; 340,000 tested, 0.51% active; in the data active means inhibition above about 40%
# The depositor's hits bear a star; i = inactive; u = inconclusive; x = not tested or not shown. Compounds with a hit are over-represented: about 4.8% of the library has one in this group of screens.
SMILES,NALP1 yeast inh,ALR H2O2 inh,NALP3 yeast inh,Calb FLC,UCH37 inh,ATG4B inh
Cc1[nH]n(-c2ccccc2)c(=O)c1N=Nc1nccs1,-18.3,20.6,24.8,-11.1,20.7*,7.0
N=c1n(CCN2CCCCC2)c2ccccc2n1CC(O)c1ccc(Cl)c(Cl)c1 (stereo not given),43.4*,-16.3,22.4,-14.0,16.0,10.4
O=S(=O)(c1ccccc1Br)N1CCN(c2ncccn2)CC1,36.0*,x,41.5,-0.1,2.3,-1.6
COc1cccc(-c2c(C(=O)NN=Cc3cccs3)nnn2-c2nonc2N)c1,x,x,x,x,3.4,x
C[C@@H]1O[C@@H](O[C@H]2[C@H](O)[C@@H](O)[C@H](Oc3c(-c4ccc(O)c(O)c4)oc4cc(O)cc(O)c4c3=O)O[C@@H]2CO)[C@H](O)[C@H](O)[C@H]1O,x,96.1*,13.1,x,x,-3.1
Cc1ncc(CSCC(=O)Nc2cc(C(F)(F)F)ccc2Cl)c(CO)c1O,33.4,94.2*,2.2,4.6,-9.9,2.9
CCOc1ccccc1C(=O)NN=Cc1coc2ccc(C)cc2c1=O,x,x,x,x,-50.7,x
O=c1cnnc(N/N=C/c2ccccn2)[nH]1,x,-4.7,12.3,95.4*,x,-0.5
CCCc1cc(C(=O)Nc2sc3c(c2C#N)CCC3)no1,25.9,20.6,29.8,84.1*,-2.0,-8.1
CCOC(=O)c1oc2ccccc2c1CSc1nnnn1-c1ccc(OC)cc1,x,x,-7.3,8.9,-1.1,0.8
S=c1[nH]nc(COc2ccccc2)n1N=C/C(Cl)=C/c1ccccc1,x,x,x,x,6.0,x
Oc1cccc(NC(=S)Nc2ccccc2)c1,7.3,47.9,-0.4,12.8,3.8,-3.3
COc1ccc(N(C(C)C(=O)NN=Cc2cccnc2)S(C)(=O)=O)cc1 (stereo not given),x,x,x,x,-1.4,x
COc1ccc(/C=C/C(=O)c2ccc(O)cc2)cc1,1.9,97.4*,33.4,18.5,-3.6,-14.5
CCN(CCCNC(=O)C1CCCN(S(=O)(=O)c2cnc[nH]2)C1)c1ccccc1 (stereo not given),28.2,97.5*,-1.9,3.0,4.7,-9.7
CN1CCCNc2nc3ccccc3nc21,x,80.0*,-2.3,2.3,-63.5,-4.1
O=C(NN=Cc1ccccc1O)C1(O)c2ccccc2-c2ccccc21,x,x,x,x,-27.8,x
Cc1cc(C)nc(SCC(=O)c2ccc(F)cc2)n1,28.7,19.7,13.8,9.2,6.2,-0.2
O=C(COc1ccccc1[N+](=O)[O-])NN=Cc1ccc(O)cc1,x,x,x,x,4.5,x
Cc1ccc2nc(-c3ccccn3)c(NC3CCCC3)n2c1,-4.3,98.8*,24.1,-5.1,-1.2,13.4
CCOC(=O)C(C(=O)OCC)C(C)(C)C(C)=NNc1ccc([N+](=O)[O-])cc1[N+](=O)[O-],x,x,x,x,3.2,x
CC(C)c1ccc2oc(-c3cc(N)ccc3O)nc2c1,12.9,93.0*,9.1,u,4.0,9.0
CCCCOC(=O)c1ccc(-c2ccc(C=NNC(=S)NCC)o2)cc1,x,x,x,x,-37.6,x
CCOC(=O)c1ccc(CC(=O)c2oc3cc(O)ccc3c2C)o1,26.4,90.4*,22.3,10.3,-24.7,-0.6
C=CCc1c(C)nc(C)nc1NN=Cc1ccc(N(C)C)cc1,x,x,x,x,-60.3,x
SMILES,NALP1 yeast inh,ALR H2O2 inh,NALP3 yeast inh,Calb FLC,UCH37 inh,ATG4B inh
CCOc1ccccc1N1CC(C(=O)Nc2ccccc2N2CCOCC2)CC1=O (stereo not given),-18.8,-23.6,22.8,-10.2,1.1,-10.2
O=C(N/N=C\c1ccc(-c2ccccc2[N+](=O)[O-])o1)C1COc2ccccc2O1 (stereo not given),25.1,75.4*,11.2,-2.0,x,-15.0
Cc1ccc2c(c1)c1c3n2CCN(C(=O)CN2CCN(C)CC2)C3CCC1 (stereo not given),24.7,91.5*,-13.8,-5.2,-3.7,-5.6
CCCCn1nc(NS(=O)(=O)c2cccc3nonc23)c2cc3cccc(C)c3nc21,11.6,98.3*,25.4,1.3,3.2,0.1
CC(=O)N1CCN(CCS(=O)(=O)c2cc(Cl)ccc2Cl)CC1,x,-9.5,1.5,x,6.4,4.0
O=C(CCl)N(Cc1cc(=O)[nH]c2ccccc12)c1ccccc1,7.7,95.5*,0.6,23.0,x,15.5
CCN(CC)C(=O)C(=O)NN=Cc1ccc(C(=O)O)cc1,x,x,x,x,0.9,x
CCN(CC)c1ccc(C=NNC(=O)CNC(=O)/C=C/c2ccco2)cc1,x,x,x,x,-60.5,x
COc1ccccc1N1C(=O)CC(Nc2ccc(N3CCOCC3)cc2)C1=O (stereo not given),7.1,99.5*,12.6,7.5,6.6,-0.3
CN(C)N1C(=O)CC(NNC(=O)c2ccncc2)C1=O (stereo not given),21.6,86.3*,9.2,-3.3,0.1,-1.4
Cc1cc(C)n(CCc2nc(-c3cc4ccccc4o3)cs2)n1,7.6,-15.4,17.6,1.2,x,1.6
NCCSc1c(-c2ccc(Cl)cc2)[nH]c2ccccc12,13.4,-7.4,30.9,-3.0,-21.1,-5.4
Nc1ccc2nc(SCC(=O)N3CCN(c4ccccc4)CC3)sc2c1,x,x,18.4,u,6.6,4.4
Cc1cccc(C)c1Nc1c(-c2ccccn2)nc2ccccn12,-15.2,94.1*,22.0,-14.7,-1.4,10.5
CC(=NOC(=O)c1ccccc1F)c1nccs1,x,x,x,x,-0.5,x
Cc1ccc(C)n1/N=C1/NC(=O)CS1,x,4.3,14.1,13.7,6.5,41.2*
C=CCn1c(NC(=O)c2ccc(Br)o2)c(C(=O)OCC)sc1=S,-8.4,8.4,15.1,92.6*,7.5,-5.9
C/C(=N\N(Cc1ccccc1)c1ccccc1)c1ccncc1,-0.3,99.0*,-5.4,-30.7,x,9.2
COc1cc2[nH]c3c(N4CCN(c5ccccn5)CC4)ncnc3c2cc1OC,0.8,98.6*,-1.2,1.0,-4.1,-17.5
Fc1ccc(N2CCN(C3CCC(c4ccccc4)CC3)CC2)cc1 (stereo not given),x,-2.6,29.3,-15.8,1.1,0.5
COc1cccc(C(=O)N2CCN=C2SCc2cccnc2)c1OC,2.7,99.8*,0.1,-0.5,2.1,-2.3
CC(Oc1cc(Cl)ccc1Cl)C(=O)NN=Cc1ccnn1C (stereo not given),x,x,x,x,2.0,x
Cc1c(C(=O)Nc2ccccc2F)cnn1-c1ccccc1,15.6,-3.9,47.3,-8.4,2.0,-3.1
Cc1ccc2occ(C=NNC(=O)c3ccc(Cl)cc3)c(=O)c2c1,x,x,x,x,0.1,x
